Columns and labels:
[1] = target: Mitogen-activated protein kinase kinase kinase 6 (Homo sapiens) (UniProt O95382); experiment: Binding affinity to wild-type human partial length ASK2 (M278 to R972 residues) expressed in HEK293 cells at 1 uM by Kinomescan method relative to control; type: cell-based
Procedure, shortened: (§1)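 Kinome-wide competition binding panel run by an outside provider, with each compound tested at a single concentration. Activity is read against the kinase panel.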

[2] = target: Serine/threonine-protein kinase DCLK3 (Homo sapiens) (UniProt Q9C098); experiment: Binding affinity to wild-type human partial length DCAMKL3 (E140 to V628 residues) expressed in Escherichia coli BL21 at 1 uM by Kinomescan method relative to control
[3] = target: Dual specificity tyrosine-phosphorylation-regulated kinase 1B (Homo sapiens) (UniProt Q9Y463); experiment: Binding affinity to wild-type human full length DYRK1B (M1 to S629 residues) expressed in Escherichia coli BL21 at 1 uM by Kinomescan method relative to control
Procedure, shortened: (§2)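 Run as one kinome-wide competition binding panel with each compound at a single fixed concentration. Results were plotted as a kinome-wide selectivity map.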

[4] = target: Epidermal growth factor receptor (Homo sapiens) (UniProt P00533); experiment: Binding affinity to human partial length EGFR L747-T751del/Sins mutant expressed in Escherichia coli BL21 at 1 uM by Kinomescan method relative to control
[5] = target: Eukaryotic translation initiation factor 2-alpha kinase 1 (Homo sapiens) (UniProt Q9BQI3); experiment: Binding affinity to wild-type human partial length EIF2AK1 (Q147 to E603 residues) expressed in HEK293 cells at 1 uM by Kinomescan method relative to control; type: cell-based
[6] = target: Mitogen-activated protein kinase 3 (Homo sapiens) (UniProt P27361); experiment: Binding affinity to wild-type human full length ERK1 (M1 to P379 residues) expressed in Escherichia coli BL21 at 1 uM by Kinomescan method relative to control; procedure, shortened: as §2
[7] = test system: Receptor-type tyrosine-protein kinase FLT3 (Homo sapiens), P36888 [UNDEFINED MUTATION]; experiment: Binding affinity to human partial length FLT3 ITD mutant expressed in Escherichia coli BL21 at 1 uM by Kinomescan method relative to control
[8] = test system: Receptor-type tyrosine-protein kinase FLT3 (Homo sapiens), P36888 [R834Q]; experiment: Binding affinity to human partial length FLT3 R834Q mutant (V592 to Y969 residues) expressed in HEK293 cells at 1 uM by Kinomescan method relative to control; type: cell-based
[9] = target: Interleukin-1 receptor-associated kinase 1 (Homo sapiens) (UniProt P51617); experiment: Binding affinity to wild-type human partial length IRAK1 (R194 to S712 residues) expressed in HEK293 cells at 1 uM by Kinomescan method relative to control; type: cell-based
[10] = target: Interleukin-1 receptor-associated kinase 3 (Homo sapiens) (UniProt Q9Y616); experiment: Binding affinity to wild-type human partial length IRAK3 (V147 to E596 residues) expressed in Escherichia coli BL21 at 1 uM by Kinomescan method relative to control
[11] = test system: Mast/stem cell growth factor receptor Kit (Homo sapiens), P10721 [L576P]; experiment: Binding affinity to human partial length KIT L576P mutant (Y545 to D952 residues) expressed in Escherichia coli BL21 at 1 uM by Kinomescan method relative to control
[12] = target: Leucine-rich repeat serine/threonine-protein kinase 2 (Homo sapiens, UniProt Q5S007); experiment: Binding affinity to wild-type human partial length LRRK2 (H970 to E2527 residues) expressed in HEK293 cells at 1 uM by Kinomescan method relative to control; type: cell-based
[13] = target: Tyrosine-protein kinase Lyn (Homo sapiens) (UniProt P07948); experiment: Binding affinity to wild-type human partial length LYN (C219 to Q511 residues) expressed in Escherichia coli BL21 at 1 uM by Kinomescan method relative to control
[14] = target: Hepatocyte growth factor receptor (Homo sapiens) (UniProt P08581); experiment: Binding affinity to wild-type human partial length MET (D1010 to S1367 residues) expressed in Escherichia coli BL21 at 1 uM by Kinomescan method relative to control
[15] = target: Myosin-IIIa (Homo sapiens) (UniProt Q8NEV4); experiment: Binding affinity to wild-type human partial length MYO3A (M1 to K338 residues) expressed in Escherichia coli BL21 at 1 uM by Kinomescan method relative to control
[16] = target: Serine/threonine-protein kinase 38 (Homo sapiens) (UniProt Q15208); experiment: Binding affinity to wild-type human partial length NDR1 (N33 to E449 residues) expressed in HEK293 cells at 1 uM by Kinomescan method relative to control; type: cell-based
[17] = target: Serine/threonine-protein kinase NLK (Homo sapiens) (UniProt Q9UBE8); experiment: Binding affinity to wild-type human full length NLK (M13 to E527 residues) expressed in Escherichia coli BL21 at 1 uM by Kinomescan method relative to control; procedure, shortened: as §1
[18] = target: Serine/threonine-protein kinase RIO1 (Homo sapiens) (UniProt Q9BRS2); experiment: Binding affinity to wild-type human full length RIOK1 (M1 to K568 residues) expressed in Escherichia coli BL21 at 1 uM by Kinomescan method relative to control
[19] = target: Serine/threonine-protein kinase RIO2 (Homo sapiens) (UniProt Q9BVS4); experiment: Binding affinity to wild-type human partial length RIOK2 (M1 to D313 residues) expressed in HEK293 cells at 1 uM by Kinomescan method relative to control; type: cell-based
[20] = target: Serine/threonine-protein kinase SBK1 (Homo sapiens) (UniProt Q52WX2); experiment: Binding affinity to wild-type human partial length SBK1 (P23 to P348 residues) expressed in HEK293 cells at 1 uM by Kinomescan method relative to control; type: cell-based
[21] = target: Serine/threonine-protein kinase tousled-like 1 (Homo sapiens) (UniProt Q9UKI8); experiment: Binding affinity to wild-type human partial length TLK1 (K447 to A754 residues) expressed in Escherichia coli BL21 at 1 uM by Kinomescan method relative to control
[22] = target: Serine/threonine-protein kinase tousled-like 2 (Homo sapiens) (UniProt Q86UE8); experiment: Binding affinity to wild-type human partial length TLK2 (E424 to N749 residues) expressed in Escherichia coli BL21 at 1 uM by Kinomescan method relative to control
[23] = target: Serine/threonine-protein kinase ULK1 (Homo sapiens) (UniProt O75385); experiment: Binding affinity to wild-type human partial length ULK1 (M1 to T309 residues) expressed in HEK293 cells at 1 uM by Kinomescan method relative to control; type: cell-based
[24] = target: Tyrosine-protein kinase Yes (Homo sapiens) (UniProt P07947); experiment: Binding affinity to wild-type human partial length YES (T257 to L543 residues) expressed in Escherichia coli BL21 at 1 uM by Kinomescan method relative to control
[25] = target: Serine/threonine-protein kinase 25 (Homo sapiens) (UniProt O00506); experiment: Binding affinity to wild-type human partial length YSK1 (V14 to H295 residues) expressed in Escherichia coli BL21 at 1 uM by Kinomescan method relative to control
Serine/threonine-protein kinase 25 (Homo sapiens), sequence (O00506 whole entry, looked up, the tested form may be a part): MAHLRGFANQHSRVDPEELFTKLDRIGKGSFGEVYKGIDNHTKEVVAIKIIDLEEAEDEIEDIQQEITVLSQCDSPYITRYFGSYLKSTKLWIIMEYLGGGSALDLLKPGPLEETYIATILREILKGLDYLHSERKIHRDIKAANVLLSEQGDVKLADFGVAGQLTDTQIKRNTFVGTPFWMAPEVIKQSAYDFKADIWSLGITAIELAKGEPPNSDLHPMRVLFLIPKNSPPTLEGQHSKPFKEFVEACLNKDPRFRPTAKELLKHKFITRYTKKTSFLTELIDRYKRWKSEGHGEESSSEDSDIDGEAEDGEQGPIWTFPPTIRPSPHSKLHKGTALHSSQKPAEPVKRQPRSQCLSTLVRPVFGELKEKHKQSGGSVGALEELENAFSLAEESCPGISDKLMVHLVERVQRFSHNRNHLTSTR

Interleukin-1 receptor-associated kinase 1 (Homo sapiens), sequence (P51617 whole entry, looked up, the tested form may be a part): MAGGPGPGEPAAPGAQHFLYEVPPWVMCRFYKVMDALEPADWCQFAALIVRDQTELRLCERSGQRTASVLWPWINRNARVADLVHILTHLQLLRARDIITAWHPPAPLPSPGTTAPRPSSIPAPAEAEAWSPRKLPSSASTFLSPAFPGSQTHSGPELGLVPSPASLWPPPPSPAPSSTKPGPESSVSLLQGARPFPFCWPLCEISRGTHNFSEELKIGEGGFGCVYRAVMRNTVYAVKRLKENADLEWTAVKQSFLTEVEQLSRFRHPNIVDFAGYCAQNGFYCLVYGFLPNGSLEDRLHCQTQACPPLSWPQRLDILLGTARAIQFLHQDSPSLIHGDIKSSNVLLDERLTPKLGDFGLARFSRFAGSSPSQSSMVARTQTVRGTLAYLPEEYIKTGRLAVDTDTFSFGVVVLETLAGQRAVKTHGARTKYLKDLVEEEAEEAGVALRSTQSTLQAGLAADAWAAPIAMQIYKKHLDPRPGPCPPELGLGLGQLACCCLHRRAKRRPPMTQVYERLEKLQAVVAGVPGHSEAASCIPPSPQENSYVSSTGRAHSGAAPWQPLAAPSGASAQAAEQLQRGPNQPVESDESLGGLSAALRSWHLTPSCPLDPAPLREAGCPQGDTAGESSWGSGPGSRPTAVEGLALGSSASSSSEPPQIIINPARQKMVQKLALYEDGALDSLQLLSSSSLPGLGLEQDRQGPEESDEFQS
Mitogen-activated protein kinase 3 (Homo sapiens), sequence (P27361 whole entry, the tested form may be a part): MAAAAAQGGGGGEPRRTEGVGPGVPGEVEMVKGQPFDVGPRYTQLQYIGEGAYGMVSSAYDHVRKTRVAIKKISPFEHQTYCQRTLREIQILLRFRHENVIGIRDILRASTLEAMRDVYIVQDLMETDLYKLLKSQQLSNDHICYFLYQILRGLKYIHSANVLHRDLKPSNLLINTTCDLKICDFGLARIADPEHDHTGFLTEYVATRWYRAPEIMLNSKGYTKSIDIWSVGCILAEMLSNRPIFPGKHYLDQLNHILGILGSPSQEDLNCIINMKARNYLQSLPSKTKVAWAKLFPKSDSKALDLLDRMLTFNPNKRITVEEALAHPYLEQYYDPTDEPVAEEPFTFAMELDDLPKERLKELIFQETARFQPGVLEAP
Serine/threonine-protein kinase SBK1 (Homo sapiens), sequence (Q52WX2 whole entry, the tested form may be a part): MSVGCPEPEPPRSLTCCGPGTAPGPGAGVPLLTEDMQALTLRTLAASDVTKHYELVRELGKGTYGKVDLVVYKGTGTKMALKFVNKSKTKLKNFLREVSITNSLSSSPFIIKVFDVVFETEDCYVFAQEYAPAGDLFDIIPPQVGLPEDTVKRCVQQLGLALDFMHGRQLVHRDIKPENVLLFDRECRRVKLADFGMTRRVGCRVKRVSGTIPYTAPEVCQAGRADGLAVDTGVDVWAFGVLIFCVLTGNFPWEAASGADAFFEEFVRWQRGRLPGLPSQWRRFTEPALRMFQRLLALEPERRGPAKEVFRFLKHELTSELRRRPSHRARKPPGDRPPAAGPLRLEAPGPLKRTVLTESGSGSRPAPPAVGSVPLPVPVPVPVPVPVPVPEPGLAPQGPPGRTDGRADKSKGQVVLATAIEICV
Dual specificity tyrosine-phosphorylation-regulated kinase 1B (Homo sapiens), sequence (Q9Y463 whole entry, looked up, the tested form may be a part): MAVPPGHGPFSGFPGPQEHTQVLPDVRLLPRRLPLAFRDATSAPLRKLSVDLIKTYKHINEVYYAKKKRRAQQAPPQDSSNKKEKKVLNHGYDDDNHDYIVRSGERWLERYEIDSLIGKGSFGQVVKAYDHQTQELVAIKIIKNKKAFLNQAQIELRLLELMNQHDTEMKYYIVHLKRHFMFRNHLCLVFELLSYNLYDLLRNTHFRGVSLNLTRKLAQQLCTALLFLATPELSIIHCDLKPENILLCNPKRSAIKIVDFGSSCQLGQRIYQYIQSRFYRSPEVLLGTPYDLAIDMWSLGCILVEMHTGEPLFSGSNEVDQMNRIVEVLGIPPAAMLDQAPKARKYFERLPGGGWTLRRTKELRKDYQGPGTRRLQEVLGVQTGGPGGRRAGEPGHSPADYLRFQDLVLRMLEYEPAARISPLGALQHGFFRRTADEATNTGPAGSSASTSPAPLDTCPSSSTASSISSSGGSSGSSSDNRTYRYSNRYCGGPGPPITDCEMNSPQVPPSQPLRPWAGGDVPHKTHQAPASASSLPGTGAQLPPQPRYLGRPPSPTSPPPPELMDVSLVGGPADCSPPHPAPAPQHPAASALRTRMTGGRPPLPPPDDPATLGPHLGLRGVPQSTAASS
Mitogen-activated protein kinase kinase kinase 6 (Homo sapiens), sequence (O95382 whole entry, the tested form may be a part): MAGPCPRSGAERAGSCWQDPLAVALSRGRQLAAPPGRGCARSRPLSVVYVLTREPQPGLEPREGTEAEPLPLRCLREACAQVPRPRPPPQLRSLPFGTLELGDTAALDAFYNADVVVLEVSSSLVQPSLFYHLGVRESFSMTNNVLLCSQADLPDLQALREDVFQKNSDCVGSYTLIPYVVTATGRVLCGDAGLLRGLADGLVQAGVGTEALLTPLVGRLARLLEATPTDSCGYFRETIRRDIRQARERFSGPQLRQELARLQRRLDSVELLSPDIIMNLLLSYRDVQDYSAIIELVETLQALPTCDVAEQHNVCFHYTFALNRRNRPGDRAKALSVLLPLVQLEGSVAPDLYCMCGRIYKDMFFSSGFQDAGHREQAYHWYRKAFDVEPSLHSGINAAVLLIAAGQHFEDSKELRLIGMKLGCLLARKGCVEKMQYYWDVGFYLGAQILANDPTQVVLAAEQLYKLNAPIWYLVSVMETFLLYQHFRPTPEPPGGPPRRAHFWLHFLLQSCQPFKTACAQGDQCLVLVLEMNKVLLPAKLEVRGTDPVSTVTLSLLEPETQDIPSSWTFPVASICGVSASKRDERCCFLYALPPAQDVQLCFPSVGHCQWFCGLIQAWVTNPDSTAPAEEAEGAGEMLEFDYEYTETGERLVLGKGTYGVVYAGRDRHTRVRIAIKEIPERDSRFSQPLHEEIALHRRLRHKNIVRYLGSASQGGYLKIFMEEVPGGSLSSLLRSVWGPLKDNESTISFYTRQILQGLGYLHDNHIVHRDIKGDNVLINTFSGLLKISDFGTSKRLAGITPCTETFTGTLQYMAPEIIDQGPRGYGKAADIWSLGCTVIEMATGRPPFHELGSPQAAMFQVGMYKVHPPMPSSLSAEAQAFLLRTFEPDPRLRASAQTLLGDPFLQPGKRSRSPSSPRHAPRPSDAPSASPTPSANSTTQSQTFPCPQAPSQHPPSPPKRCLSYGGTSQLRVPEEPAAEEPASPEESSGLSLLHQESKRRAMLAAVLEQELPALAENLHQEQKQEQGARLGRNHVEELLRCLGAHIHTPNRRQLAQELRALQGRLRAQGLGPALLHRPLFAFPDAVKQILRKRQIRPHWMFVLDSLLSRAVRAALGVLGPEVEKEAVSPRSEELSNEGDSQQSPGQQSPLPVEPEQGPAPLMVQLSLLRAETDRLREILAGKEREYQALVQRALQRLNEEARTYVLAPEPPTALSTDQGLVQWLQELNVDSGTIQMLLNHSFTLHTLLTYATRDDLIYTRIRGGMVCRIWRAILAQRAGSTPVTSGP
Tyrosine-protein kinase Lyn (Homo sapiens), sequence (P07948 2-512 limits assumed): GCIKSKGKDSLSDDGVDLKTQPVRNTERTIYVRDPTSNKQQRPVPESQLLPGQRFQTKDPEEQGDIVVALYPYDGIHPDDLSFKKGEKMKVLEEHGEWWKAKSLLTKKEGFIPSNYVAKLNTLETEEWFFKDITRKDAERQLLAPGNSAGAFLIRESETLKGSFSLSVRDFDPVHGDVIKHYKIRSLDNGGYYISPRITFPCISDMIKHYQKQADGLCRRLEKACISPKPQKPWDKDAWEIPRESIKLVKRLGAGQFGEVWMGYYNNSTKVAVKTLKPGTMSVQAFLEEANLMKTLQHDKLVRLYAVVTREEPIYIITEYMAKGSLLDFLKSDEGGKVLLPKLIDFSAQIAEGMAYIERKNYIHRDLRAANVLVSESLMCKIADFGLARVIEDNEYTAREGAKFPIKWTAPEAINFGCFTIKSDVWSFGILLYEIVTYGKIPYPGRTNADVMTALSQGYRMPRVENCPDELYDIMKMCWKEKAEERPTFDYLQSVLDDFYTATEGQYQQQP
Serine/threonine-protein kinase NLK (Homo sapiens), sequence (Q9UBE8 whole entry, the tested form may be a part): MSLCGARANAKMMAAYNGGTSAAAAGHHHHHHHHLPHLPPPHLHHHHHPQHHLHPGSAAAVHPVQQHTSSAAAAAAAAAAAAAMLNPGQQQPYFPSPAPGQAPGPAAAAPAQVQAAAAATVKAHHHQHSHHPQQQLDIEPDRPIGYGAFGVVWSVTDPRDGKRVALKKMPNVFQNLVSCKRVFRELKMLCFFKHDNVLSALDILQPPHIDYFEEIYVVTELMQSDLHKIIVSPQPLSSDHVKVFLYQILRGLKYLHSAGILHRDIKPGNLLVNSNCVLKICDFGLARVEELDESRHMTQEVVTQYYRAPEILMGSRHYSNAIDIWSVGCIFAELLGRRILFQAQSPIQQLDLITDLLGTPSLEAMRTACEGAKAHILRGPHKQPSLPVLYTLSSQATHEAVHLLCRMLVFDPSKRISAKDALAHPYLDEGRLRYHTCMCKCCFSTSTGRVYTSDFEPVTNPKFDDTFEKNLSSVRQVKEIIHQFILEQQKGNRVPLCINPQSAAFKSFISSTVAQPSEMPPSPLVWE

Compound	Activity [1] [%]	Activity [2] [%]	Activity [3] [%]	Activity [4] [%]	Activity [5] [%]	Activity [6] [%]	Activity [7] [%]	Activity [8] [%]	Activity [9] [%]	Activity [10] [%]	Activity [11] [%]	Activity [12] [%]	Activity [13] [%]	Activity [14] [%]	Activity [15] [%]	Activity [16] [%]	Activity [17] [%]	Activity [18] [%]	Activity [19] [%]	Activity [20] [%]	other results
CCC(=O)Nc1ccc(C(=O)Nc2ccc(Nc3ncc4c(n3)N(C)c3ccc(C)cc3C(=O)N4C)cc2)cc1	89	100	100	89	93	95	94	86	90	89	71	72	97	90	96	80	100	68	58	93	Activity [21]: 99%; Activity [22]: 100%; Activity [23]: 91%; Activity [24]: 83%; Activity [25]: 100%
C=CC(=O)Nc1ccc(C(=O)Nc2ccc(Nc3ncc4c(n3)N(C)c3ccc(C)cc3C(=O)N4C)cc2)cc1	83	93	90	81	100	100	83	98	95	98	85	85	97	100	94	87	81	84	93	100	Activity [21]: 94%; Activity [22]: 98%; Activity [23]: 79%; Activity [24]: 90%; Activity [25]: 87%

Source: ChEMBL document CHEMBL4184148 (Bioorg Med Chem Lett, 2017)
